In article PMC5696082 (Analytical biochemistry, 2017):

Experiments:
hCE1 [1] = target: T1, hCE1 (Homo sapiens, UniProt P23141); experiment: Specific activity of hCE1 towards substrates; type: biochemical
T1 sequence (P23141 18-567): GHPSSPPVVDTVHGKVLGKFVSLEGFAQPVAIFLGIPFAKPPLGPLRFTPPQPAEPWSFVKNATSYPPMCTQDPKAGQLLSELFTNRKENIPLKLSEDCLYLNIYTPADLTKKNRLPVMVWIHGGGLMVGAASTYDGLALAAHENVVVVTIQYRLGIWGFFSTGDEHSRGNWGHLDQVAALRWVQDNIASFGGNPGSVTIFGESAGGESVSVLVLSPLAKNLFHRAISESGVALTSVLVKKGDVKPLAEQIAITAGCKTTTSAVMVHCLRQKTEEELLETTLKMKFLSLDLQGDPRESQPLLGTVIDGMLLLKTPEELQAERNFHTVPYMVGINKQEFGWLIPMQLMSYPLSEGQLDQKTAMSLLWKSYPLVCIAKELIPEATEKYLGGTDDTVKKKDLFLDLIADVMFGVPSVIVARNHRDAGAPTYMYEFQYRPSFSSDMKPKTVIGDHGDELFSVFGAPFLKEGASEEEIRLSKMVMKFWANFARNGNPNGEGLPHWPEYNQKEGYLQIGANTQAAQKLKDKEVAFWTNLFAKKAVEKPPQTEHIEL
Procedure, shortened: (§1)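 Enzymes expressed in baculovirus-infected High Five cells: hCE1 CHAPS-solubilised from the 100,000 g pellet, then DEAE-purified; hCE2/hCE3 crude soluble fraction; FAAH crude insoluble fraction. Substrate added to 50 µM final in 100 mM sodium phosphate pH 8.0, 0.1 mg/mL BSA, 1% DMSO. Fluorescence read every 30 s for ≥10 min at 37°C. Rates corrected for estimated purity: hCE1 25%, hCE2 4%, hCE3 3.5% (3% in footnotes), FAAH 6.9%. Triplicates.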

hCE2 [2] = target: T2, hCE2 (Homo sapiens, UniProt O00748); experiment: Specific activity of hCE2 towards substrates; type: biochemical
T2 sequence (O00748 27-559): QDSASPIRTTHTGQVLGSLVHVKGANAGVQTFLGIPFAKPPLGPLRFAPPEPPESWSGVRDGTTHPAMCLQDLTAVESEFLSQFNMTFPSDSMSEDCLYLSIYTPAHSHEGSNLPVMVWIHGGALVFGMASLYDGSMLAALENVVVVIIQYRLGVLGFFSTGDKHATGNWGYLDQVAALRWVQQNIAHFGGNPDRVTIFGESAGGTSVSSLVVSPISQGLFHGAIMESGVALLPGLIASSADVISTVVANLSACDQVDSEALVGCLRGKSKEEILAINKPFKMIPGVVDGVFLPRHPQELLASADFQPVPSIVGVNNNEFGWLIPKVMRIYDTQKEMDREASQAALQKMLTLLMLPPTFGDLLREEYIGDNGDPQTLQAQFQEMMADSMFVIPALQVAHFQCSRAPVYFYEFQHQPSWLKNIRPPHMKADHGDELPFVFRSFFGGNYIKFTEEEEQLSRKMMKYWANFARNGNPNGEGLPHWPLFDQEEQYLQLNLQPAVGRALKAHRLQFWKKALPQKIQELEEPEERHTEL
Procedure, shortened: as §1

FAAH = target: T3, FAAH (Homo sapiens, UniProt O00519); experiment: Specific activity of FAAH towards substrates; type: biochemical
T3 sequence (O00519 1-579): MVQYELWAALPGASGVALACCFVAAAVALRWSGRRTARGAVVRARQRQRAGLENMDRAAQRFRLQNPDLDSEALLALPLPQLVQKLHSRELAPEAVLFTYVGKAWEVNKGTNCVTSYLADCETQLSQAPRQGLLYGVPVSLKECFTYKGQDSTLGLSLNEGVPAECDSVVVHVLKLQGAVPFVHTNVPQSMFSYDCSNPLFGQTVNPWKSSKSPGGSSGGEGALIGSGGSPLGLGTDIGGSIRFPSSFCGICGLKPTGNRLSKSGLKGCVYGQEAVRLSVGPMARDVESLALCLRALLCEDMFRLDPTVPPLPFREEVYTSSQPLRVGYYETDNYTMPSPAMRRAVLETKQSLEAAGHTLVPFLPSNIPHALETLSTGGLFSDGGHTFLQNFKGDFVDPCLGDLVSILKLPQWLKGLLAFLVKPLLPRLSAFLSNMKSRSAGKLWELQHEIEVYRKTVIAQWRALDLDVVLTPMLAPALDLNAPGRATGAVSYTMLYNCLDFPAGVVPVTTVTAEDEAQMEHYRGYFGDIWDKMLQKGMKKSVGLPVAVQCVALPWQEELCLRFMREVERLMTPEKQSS
Procedure, shortened: as §1

hCE1 [3] = target: T1, hCE1; experiment: Kinetic properties; type: biochemical
hCE2 [4] = target: T2, hCE2; experiment: Kinetic properties; type: biochemical
hCE1 [5] = target: T1, hCE1; experiment: Limit of detection and quantification for hCE1 using partially purified enzyme; type: biochemical; conditions: for LOD for hCE1: S/N > 3; for LOD for hCE1 / LOQ for hCE1: [S] = 50 µM; for LOQ for hCE1: S/N > 9
Procedure, shortened: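 Partially purified recombinant hCE1, without any matrix, diluted into wells with substrate at 50 µM. Assay run in 100 mM sodium phosphate, pH 8, 0.1 mg/mL BSA, 1% DMSO, at 37°C. S/N taken as mean signal of enzyme wells over the SD of […], quadruplicates in one experiment. LOD set as the lowest level with S/N > 3; LOQ as S/N > 9.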

[6] = Background hydrolysis of substrates in phosphate buffer; type: physicochemical
Intestine S9 = experiment: Substrate hydrolysis by pooled tissue S9, intestine; type: biochemical, human
Procedure, shortened: (§2)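 Commercial pooled human tissue S9 fraction added to substrate at 50 µM final in 100 mM sodium phosphate, pH 8.0, 0.1 mg/mL BSA. Fluorescence monitored every 30 s for at least 10 min at 37°C. Specific activity given as the mean of triplicates in one experiment, or mean ± standard deviation of 3 independent experiments run in triplicate.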

Liver S9 = experiment: Substrate hydrolysis by pooled tissue S9, liver; type: biochemical, human
Procedure, shortened: as §2

Lung S9 = experiment: Substrate hydrolysis by pooled tissue S9, lung; type: biochemical, human
Procedure, shortened: as §2

[7] = Kinetic mode (30 s intervals for 30 minutes)

CCCCC(C)CCC(=O)Nc1ccc(OC)nc1C (centres unmarked) [4-MOMMP, N-(6-methoxy-2-methylpyridin-3-yl)-4-methyloctanamide]
Turnover by hCE1, times lower than CMNA (hCE1 [1]): 10 times
Preference of hCE1 over the other esterases tested (hCE1 [1]; 13 other esterases / serine hydrolases): ≥ 10 fold
Hydrolysis Specific Activity (hCE1 [1]; Table 6, hCE1): 370 ± 27 pmol/min/µg
Selectivity of hCE1 turnover compared to hCE2 (hCE2 [2]): 40- to 50 fold
hCE2 Specific activity (hCE2 [2]; Table 3, [S] = 50 µM, 37°C, pH 8, estimated 4% purity): 13 pmol/min/µg
Hydrolysis Specific Activity (hCE2 [2]; Table 6, hCE2): 6.4 ± 0.7 pmol/min/µg
Selectivity of hCE1 over FAAH (turnover) (FAAH): 10 fold
Catalytic efficiency of hCE1, fold lower than that of CMNA (hCE1 [3]): approximately 16 fold
Vmax with hCE1, fold lower than CMNA (hCE1 [3]): 3 fold
Vmax, fold higher with hCE1 than hCE2 (hCE1 [3]): 120 fold
KM for hCE2, fold lower than that of hCE1 (hCE2 [4]): 3 fold
Time over which hCE1 hydrolysis remained linear (hCE1 [5]): at least 24 hours
LOD for hCE1 (hCE1 [5]; Endpoint mode 1 hour): 0.06 ng
LOQ for hCE1 (hCE1 [5]; Endpoint mode 1 hour): 2.0 ng
LOD for hCE1 (hCE1 [5]; Endpoint mode 4 hours): 0.03 ng
LOQ for hCE1 (hCE1 [5]; Endpoint mode 4 hours): 0.12 ng
LOD for hCE1 (hCE1 [5]; Endpoint mode 24 hours): 0.008 ng
LOQ for hCE1 (hCE1 [5]; Endpoint mode 24 hours): 0.03 ng
LOD for hCE1 (hCE1 [5]; [7]): 3.9 ng
LOQ for hCE1 (hCE1 [5]; [7]): 16 ng
Limit of quantification for hCE1, fold higher than CMNA (hCE1 [5]; kinetic mode, short time (<30 minutes)): 4 fold
Background hydrolysis, fold lower than CMNA ([6]; phosphate buffer): 200 fold
Rate of background hydrolysis ([6]; phosphate buffer 100 mM, pH 8, 0.1 mg/mL BSA): 0.1 pmol/min
Hydrolysis Specific Activity (Intestine S9): <0.05 pmol/min/µg
Hydrolysis Specific Activity (Liver S9): 5.5 ± 0.4 pmol/min/µg
Hydrolysis Specific Activity (Lung S9): 0.20 ± 0.02 pmol/min/µg
